# From ChEMBL document CHEMBL1275496, “In vivo pharmacodynamic target investigation for micafungin against Candida albicans and C. glabrata in a neutropenic murine candidiasis model” (Antimicrob Agents Chemother, 2008)
# *1 amine or outer side, *2 acyl side, *3 side chain or, on linkers, in order; H or OH if unused. Where a SMILES comes first, the peptide text is derived from it. Bridges are numbered along the chain shown (N, C = ends). [ ]: non-standard residue; d: D form. The star is where a group is joined. hTyr(3S-OH,4S-OH,3'-OSO3H) = N[C@H](C(=O)O)[C@H](O)[C@@H](O)c1ccc(O)c(OS(=O)(=O)O)c1; Orn(4R-OH,5R-OH) = O=C([C@H](C[C@@H](O)[C@@H](O)N[*:3])N[*:1])[*:2]; Pro(3S-OH,4S-Me) = C[C@H]1CN[C@H](C(=O)O)[C@H]1O; X1 = CCCCCOc1ccc(-c2cc(-c3ccc(C(=O)*)cc3)no2)cc1; Gln(3R-OH) = NC(=O)C[C@@H](O)[C@H](N)C(=O)O; Hyp = O=C(O)[C@@H]1C[C@@H](O)CN1
# Legend:
# Nakaseomyces glabratus [1] = test: Antifungal activity against Candida glabrata isolate 5592 infected in ICR/Swiss neutropenic mouse assessed as dose required for 1-log kill after 24 hrs; assay type: functional
# Summary of the method: (§1)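 Neutropenic mice (cyclophosphamide sc 150 mg/kg day −4, 100 mg/kg day −1 and +2) infected iv by tail vein 2 h before therapy. Micafungin given ip every 24 h for 4 days at six fourfold-spaced dose levels, 0.078–80 mg/kg/24 h, 3 mice per group. Kidney CFU read at 96 h. Hill-model fit; dose giving 1 log10 below start-of-therapy burden.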
# Nakaseomyces glabratus [2] = test: Antifungal activity against Candida glabrata isolate 570 infected in ICR/Swiss neutropenic mouse assessed as dose required for 1-log kill after 24 hrs; assay type: functional; summary of the method: as §1
# Nakaseomyces glabratus [3] = test: Antifungal activity against Candida glabrata isolate 33616 infected in ICR/Swiss neutropenic mouse assessed as dose required for 1-log kill after 24 hrs; assay type: functional; summary of the method: as §1
# [4] = Ratio of AUC in ICR/Swiss neutropenic mouse at static dose of 2.53 mg/kg, ip after 24 hrs to MIC for Candida albicans isolate 98-17; assay type: functional; details: route intraperitoneal
# [5] = Ratio of AUC in ICR/Swiss neutropenic mouse at static dose of 2.4 mg/kg, ip after 24 hrs to MIC for Candida glabrata isolate 35315; assay type: functional; details: route intraperitoneal
# [6] = Ratio of AUC in ICR/Swiss neutropenic mouse at static dose of 0.41 mg/kg, ip after 24 hrs to MIC for Candida glabrata isolate 33609; assay type: functional; details: route intraperitoneal
# [7] = Ratio of AUC in ICR/Swiss neutropenic mouse at static dose of 1.34 mg/kg, ip after 24 hrs to MIC for Candida glabrata isolate 513; assay type: functional; details: route intraperitoneal
# [8] = Ratio of AUC in ICR/Swiss neutropenic mouse at static dose of 3.76 mg/kg, ip after 24 hrs to MIC for Candida glabrata isolate 570; assay type: functional; details: route intraperitoneal
# [9] = Ratio of fAUC in ICR/Swiss neutropenic mouse at static dose of 2.84 mg/kg, ip after 24 hrs to MIC for Candida albicans isolate 98-210; assay type: functional; details: route intraperitoneal
# [10] = Ratio of fAUC in ICR/Swiss neutropenic mouse at static dose of 2.4 mg/kg, ip after 24 hrs to MIC for Candida glabrata isolate 35315; assay type: functional; details: route intraperitoneal
# [11] = Ratio of fAUC in ICR/Swiss neutropenic mouse at static dose of 0.06 mg/kg, ip after 24 hrs to MIC for Candida glabrata isolate 32930; assay type: functional; details: route intraperitoneal
# [12] = Ratio of AUC in ICR/Swiss neutropenic mouse at 1-Log kill dose of 4.60 mg/kg, ip after 24 hrs to MIC for Candida albicans isolate 98-17; assay type: functional; details: dose 4.6 mg/kg; route intraperitoneal
# [13] = Ratio of AUC in ICR/Swiss neutropenic mouse at 1-Log kill dose of 4.08 mg/kg, ip after 24 hrs to MIC for Candida albicans isolate K1; assay type: functional; details: route intraperitoneal
# [14] = Ratio of AUC in ICR/Swiss neutropenic mouse at 1-Log kill dose of 20.6 mg/kg, ip after 24 hrs to MIC for Candida glabrata isolate 37661; assay type: functional; details: route intraperitoneal
# [15] = Ratio of AUC in ICR/Swiss neutropenic mouse at 1-Log kill dose of 2.0 mg/kg, ip after 24 hrs to MIC for Candida glabrata isolate 5376; assay type: functional; details: route intraperitoneal
# [16] = Ratio of fAUC in ICR/Swiss neutropenic mouse at 1-Log kill dose of 20.6 mg/kg, ip after 24 hrs to MIC for Candida glabrata isolate 37661; assay type: functional; details: route intraperitoneal
# [17] = Ratio of fAUC in ICR/Swiss neutropenic mouse at 1-Log kill dose of 1.69 mg/kg, ip after 24 hrs to MIC for Candida glabrata isolate 32930; assay type: functional; details: route intraperitoneal
# [18] = Ratio of fAUC in ICR/Swiss neutropenic mouse at 1-Log kill dose of 2.0 mg/kg, ip after 24 hrs to MIC for Candida glabrata isolate 5376; assay type: functional; details: route intraperitoneal
# [19] = AUC in healthy human at 100 mg/day; assay type: ADME, organism-based; details: plasma
# Nakaseomyces glabratus [20] = test: Antifungal activity against Candida glabrata; assay type: functional
# Summary of the method: (§2)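 Broth microdilution MIC per CLSI M27-A2. Two endpoints were read against the drug-free control well: partial inhibition (M1, CLSI recommended) and complete inhibition (M2). Tests were run in duplicate on four separate occasions, and the value is the mean.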
# Candida albicans [21] = test: Antifungal activity against Candida albicans isolate 98-17 by CLSI method; assay type: functional; summary of the method: as §2
# Nakaseomyces glabratus [22] = test: Antifungal activity against Candida glabrata isolate 37661 by CLSI method; assay type: functional
# Summary of the method: (§3)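 Broth microdilution per CLSI M27-A2. The MIC was read at partial inhibition (M1) and at complete inhibition (M2) against the drug-free control. Done in duplicate on four separate occasions and reported as the mean.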
# Nakaseomyces glabratus [23] = test: Antifungal activity against Candida glabrata isolate 570 by CLSI method; assay type: functional; summary of the method: as §2
# Nakaseomyces glabratus [24] = test: Antifungal activity against Candida glabrata isolate 33616 by CLSI method; assay type: functional; summary of the method: as §3
# [25] = Half life in Candida infected ICR/Swiss neutropenic mouse at 80 mg/kg, ip; assay type: ADME, organism-based; set-up: dose 80 mg/kg, route intraperitoneal; details: in vivo
# Summary of the method: (§4)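 Single intraperitoneal micafungin doses (80, 20, 5 mg/kg in 0.2 ml, 0.15 M NaCl) given to infected neutropenic mice. Serum was taken from 3 mice per time point at 1, 2, 4, 6, 8, 12, 24 and 48 h. Drug was measured by microbiologic assay with C. albicans K1 (LLOQ 0.12 μg/ml). Noncompartmental analysis; half-life by nonlinear least squares; AUC by trapezoidal rule.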
# [26] = AUC (0 to infinity) in Candida infected ICR/Swiss neutropenic mouse at 5 mg/kg, ip; assay type: ADME, organism-based; set-up: dose 5 mg/kg, route intraperitoneal, time infinity; details: plasma; summary of the method: as §4
# Candida albicans [27] = test: Fungistatic activity against Candida albicans isolate 98-17 infected in ICR/Swiss neutropenic mouse after 24 hrs; assay type: functional
# Summary of the method: (§5)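 Neutropenic female ICR/Swiss mice received cyclophosphamide sc at 150 mg/kg on day −4, 100 mg/kg on day −1 and 100 mg/kg on day +2. Mice were infected iv via the tail vein, and ip micafungin in 0.15 M NaCl started 2 h later. Six dose levels from 0.078 to 80 mg/kg/24 h were given q24h for 4 days, 3 mice per dose. Kidney CFU were counted at 96 h. The static dose was derived from a sigmoid Emax (Hill) fit.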
# Candida albicans [28] = test: Fungistatic activity against Candida albicans isolate 98-210 infected in ICR/Swiss neutropenic mouse after 24 hrs; assay type: functional; summary of the method: as §5
# Candida albicans [29] = test: Fungistatic activity against Candida albicans isolate K1 infected in ICR/Swiss neutropenic mouse after 24 hrs; assay type: functional; summary of the method: as §5
# Nakaseomyces glabratus [30] = test: Fungistatic activity against Candida glabrata isolate 33616 infected in ICR/Swiss neutropenic mouse after 24 hrs; assay type: functional; summary of the method: as §5
# Candida albicans [31] = test: Antifungal activity against Candida albicans isolate 98-210 infected in ICR/Swiss neutropenic mouse assessed as dose required for 1-log kill after 24 hrs; assay type: functional; summary of the method: as §1
# Nakaseomyces glabratus [32] = test: Antifungal activity against Candida glabrata isolate 35315 infected in ICR/Swiss neutropenic mouse assessed as dose required for 1-log kill after 24 hrs; assay type: functional; summary of the method: as §1
# Nakaseomyces glabratus [33] = test: Antifungal activity against Candida glabrata isolate 37661 infected in ICR/Swiss neutropenic mouse assessed as dose required for 1-log kill after 24 hrs; assay type: functional; summary of the method: as §1
# Nakaseomyces glabratus [34] = test: Antifungal activity against Candida glabrata isolate 34341 infected in ICR/Swiss neutropenic mouse assessed as dose required for 1-log kill after 24 hrs; assay type: functional; summary of the method: as §1
compound,measurement,setting,value
"CCCCCOc1ccc(-c2cc(-c3ccc(C(=O)N[C@H]4C[C@@H](O)[C@@H](O)NC(=O)[C@@H]5[C@@H](O)[C@@H](C)CN5C(=O)[C@H]([C@H](O)CC(N)=O)NC(=O)[C@H]([C@H](O)[C@@H](O)c5ccc(O)c(OS(=O)(=O)O)c5)NC(=O)[C@@H]5C[C@@H](O)CN5C(=O)[C@H]([C@@H](C)O)NC4=O)cc3)no2)cc1 [MICAFUNGIN] (X1-[Orn(4R-OH,5R-OH)]T[Hyp][hTyr(3S-OH,4S-OH,3'-OSO3H)][Gln(3R-OH)][Pro(3S-OH,4S-Me)]; lactam 1-C)",Activity,Nakaseomyces glabratus [1],5.46 mg/kg
same,Activity,Nakaseomyces glabratus [2],6.7 mg/kg
same,Activity,Nakaseomyces glabratus [3],7.89 mg/kg
same,RatioAUC/MIC,[4],2333
same,RatioAUC/MIC,[5],1103
same,RatioAUC/MIC,[6],753
same,RatioAUC/MIC,[7],2467
same,RatioAUC/MIC,[8],6933
same,fAUC/MIC,[9],13
same,fAUC/MIC,[10],2.8
same,fAUC/MIC,[11],0.5
same,RatioAUC/MIC,[12],4233
same,RatioAUC/MIC,[13],7533
same,RatioAUC/MIC,[14],2080
same,RatioAUC/MIC,[15],7886
same,fAUC/MIC,[16],5.2
same,fAUC/MIC,[17],7.8
same,fAUC/MIC,[18],19.7
same,AUC,[19],126 µg·h/mL
same,MIC50,Nakaseomyces glabratus [20],0.015 µg/mL
same,MIC90,Nakaseomyces glabratus [20],0.015 µg/mL
same,MIC,Candida albicans [21],0.06 µg/mL
same,MIC50,Candida albicans [21],0.03 µg/mL
same,MIC,Nakaseomyces glabratus [22],0.25 µg/mL
same,MIC50,Nakaseomyces glabratus [22],0.25 µg/mL
same,MIC,Nakaseomyces glabratus [23],0.03 µg/mL
same,MIC50,Nakaseomyces glabratus [23],0.016 µg/mL
same,MIC,Nakaseomyces glabratus [24],0.5 µg/mL
same,MIC50,Nakaseomyces glabratus [24],0.25 µg/mL
same,half-life,[25],16 h
same,AUC(0-inf),[26],138 µg·h/mL
same,Activity,Candida albicans [27],2.53 mg/kg
same,Activity,Candida albicans [28],2.84 mg/kg
same,Activity,Candida albicans [29],2.84 mg/kg
same,Activity,Nakaseomyces glabratus [30],3.88 mg/kg
same,Activity,Candida albicans [31],10.4 mg/kg
same,Activity,Nakaseomyces glabratus [32],3.77 mg/kg
same,Activity,Nakaseomyces glabratus [33],20.6 mg/kg
same,Activity,Nakaseomyces glabratus [34],4.26 mg/kg
